SMILES strings stand for the structures. The source made the active and inactive calls. The rule behind the calls is not given here.

Series [1] is described as follows: Iron chelating activity in ammonium acetate buffer assessed as inhibition of [Fe(ferrozine)3]2+ formation at 100 uM at pH 6.7 measured after 10 mins by spectrophotometric analysis. The procedure, abridged: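 Ferrozine assay in ammonium acetate buffer pH 6.7. Compound (100 μM) plus ammonium iron(II) sulfate (20 μM) for 10 min, read at 562 nm. Ferrozine was added, incubated 10 min at 37 °C, and re-read at 562 nm. The first reading was subtracted, with a DMSO blank and EDTA = 100%. Three experiments.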

Series [2] is described as follows: Antioxidant activity assessed as DPPH radical scavenging activity measured every minute for 45 mins. In kind it is functional. The procedure, abridged: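 DPPH• ethanolic solution diluted to absorbance 0.72 ± 0.02 at 515 nm. Ethanolic test solutions (50–500 μM) were added in triplicate and read at 515 nm. Inhibition was taken against an ethanol blank (100% radical), and IC50 was read from dose–response curves.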

Series [3] is described as follows: Antioxidant activity assessed as ABTS radical scavenging activity measured each minute for 15 mins by spectrophotometric analysis. In kind it is functional. The procedure, abridged: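 ABTS•+ generated from 7 mM ABTS plus potassium persulfate, held 16 h dark at room temperature, then diluted in ethanol to absorbance 0.72 ± 0.02. Ethanolic test solutions (10–500 μM) were added to radical solution in triplicate. Inhibition was taken against an ethanol blank (100% radical), and IC50 was read from dose–response curves.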

Series [4] can be described thus: Antioxidant activity assessed as GO radical scavenging activity measured for 30 mins in absence of light. In kind it is functional. The procedure, abridged:
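Ethanolic GO• (5 mM stock) diluted to absorbance 1.00 ± 0.02 at 428 nm. Test solutions (5–75 μM in ethanol) were added in triplicate and read at 428 nm at room temperature. Inhibition was taken against an ethanol blank (100% radical).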

Series [5] can be described thus: Redox potential of compound in Ag/AgCl-NaCl containing phosphate buffer at 0.1 mM at pH 7.4 by cyclic voltammetric analysis. In outline:
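Voltammetry used a glassy carbon working electrode, Pt counter and Ag/AgCl reference. Compound was at 0.1 mM final (10 mM ethanolic stock) in pH 7.4 potassium phosphate electrolyte.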

The nature of series [6]: Lipophilicity of compound in Ag/AgCl-NaCl containing PET membrane assessed as tranfer potential at pH 7. Format: physicochemical. In outline: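 Transfer across a liquid–liquid interface on a microporous PET membrane, with 1,6-dichlorohexane organic phase containing BTPPATPBCl. A gelled 2 mM BTPPACl + 2 mM NaCl reference was used, with 10 mM Tris-HCl pH 7.0 aqueous electrolyte.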

For series [7], the system named is Liver. As to the kind of experiment: Drug uptake in rat liver intra-mitochondria at 1 uM in presence of succinate/valinomycin by TPP+-based electrode assay. In kind it is ADME, tissue-based. In outline:
(§1)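 TPP+-selective electrode with rat liver mitochondria (0.5 mg/mL) in 120 mM KCl, 10 mM HEPES pH 7.2, 1 mM EGTA at 37 °C with rotenone 1.5 μM. Five 1 μM additions calibrated the electrode, then succinate 10 mM was added, then valinomycin 0.2 μg/mL. The accumulation ratio assumed a matrix volume of ~0.5 μL/mg with a binding correction.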

The subject of series [8] is Liver. As to the kind of experiment: Drug uptake in rat liver extra-mitochondria at 1 uM in presence of succinate/valinomycin by TPP+-based electrode assay. Format: ADME, tissue-based. In outline:
as §1

Series [9] has as its system Liver. As to the kind of experiment: Ratio of drug level in rat liver intra-mitochondria to extra-mitochondria at 1 uM in presence of succinate/valinomycin by TPP+-based electrode assay. Format: ADME, tissue-based. In outline:
as §1

Series [10] deals with Liver. In words: Antioxidant activity in rat liver mitochondria assessed as inhibition of ADP/FeSO4-induced lipid peroxidation at 5 uM preincubated for 5 mins followed by ADP/FeSO4 addition. Format: functional. The procedure, abridged: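 Rat liver mitochondria (2 mg) in 100 mM KCl, 10 mM Tris-HCl pH 7.6, with glutamate/malate (5/2.5 mM) at 37 °C. After 5 min with compound (5 μM), peroxidation was started with ADP/0.1 mM FeSO4. The lag phase of O2 consumption was measured by Clark electrode and expressed as % of control. Six experiments.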

Series [11] deals with Liver. In words: Induction of ADP-stimulated respiration in rat liver mitochondria after 5 mins in presence of succinate. In kind it is functional. In outline:
(§2)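 Glutamate/malate (10/5 mM) or succinate (5 mM) was the substrate, with compound 2.5–10 μM for 5 min (state 2). ADP was added (125 nmol glutamate/malate; 75 nmol succinate), then oligomycin 2 μg/mL, then FCCP 1 μM. RCR and ADP/O were calculated. Seven experiments.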

In series [12] the test system is Liver. As to the kind of experiment: Induction of basal respiration in rat liver mitochondria measured 5 mins after ADP phosphorylation in presence of glutamate/malate. In kind it is functional. In outline:
as §2

Series [13] has as its system Liver. In words: Increase in oligomycin-inhibited respiration in rat liver mitochondria after 5 mins in presence of glutamate/malate. Format: functional. The procedure, abridged:
as §2

Series [14] concerns Liver. In words: Increase in oligomycin-inhibited respiration in rat liver mitochondria after 5 mins in presence of succinate. Format: functional. In outline:
as §2

For series [15], the system named is Liver. In words: Induction of basal respiration in rat liver mitochondria measured 5 mins after ADP phosphorylation in presence of succinate. Format: functional. In outline:
as §2

In series [16] the test system is Liver. As to the kind of experiment: Induction of basal oxygen consumption under nonphosphorylative conditions in rat liver mitochondria after 5 mins in presence of succinate. Format: functional. The procedure, abridged: as §2
Series [17] deals with Liver. In words: Induction of ADP-stimulated respiration in rat liver mitochondria after 5 mins in presence of glutamate/malate. In kind it is functional. The procedure, abridged:
as §2

Series [18] concerns Liver. As to the kind of experiment: Decrease in oxidative phosphorylation efficiency in rat liver mitochondria assessed as reduction in coupling between ATP systhesis and oxygen consumption after 5 mins in presence of glutamate/malate. In kind it is functional. In outline:
as §2

Series [19] relates to Liver. In words: Decrease in oxidative phosphorylation efficiency in rat liver mitochondria assessed as reduction in coupling between ATP systhesis and oxygen consumption after 5 mins in presence of succinate. Format: functional. In outline: as §2
The subject of series [20] is Liver. As to the kind of experiment: Decrease in oxidative phosphorylation efficiency in rat liver mitochondria assessed as reduction in respiratory control ratio after 5 mins in presence of glutamate/malate. In kind it is functional. In outline:
as §2

In series [21] the test system is Liver. In words: Antioxidant activity in rat liver mitochondria assessed as inhibition of FeSO4/H2O2-induced lipid peroxidation at 5 uM preincubated for 5 mins followed by FeSO4/H2O2 addition for 15 mins by TBARS-based fluorescence assay. In kind it is functional. The procedure, abridged: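 Rat liver mitochondria (2 mg protein/mL) in 100 mM KCl, 10 mM Tris-HCl pH 7.6 with glutamate/malate at 37 °C. After 5 min with compound (5 μM), 100 μM FeSO4/500 μM H2O2/5 mM ascorbate was added for 15 min. Butylated hydroxytoluene, perchloric acid and thiobarbituric acid were added, then heated 15 min at 100 °C. Read-out as % of control, three experiments.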

In series [22] the test system is Liver. As to the kind of experiment: Induction of basal oxygen consumption under nonphosphorylative conditions in rat liver mitochondria after 5 mins in presence of glutamate/malate. In kind it is functional. In outline: as §2
For series [23], the system named is Liver. In words: Induction of membrane hyperpolarization in rat liver mitochondria assessed as change in repolarization potential at 2.5 uM. In kind it is functional. The procedure, abridged:
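Safranine (5 μM) fluorescence (ex 495/em 586 nm) at 25 °C. Rat liver mitochondria (0.5 mg/2 mL) were in 200 mM sucrose, 1 mM KH2PO4, 10 mM Tris pH 7.4, 10 μM EGTA with glutamate/malate or succinate, after 5 min with 2.5–10 μM. ADP 25 nmol depolarised, then FCCP 1 μM was added. A valinomycin calibration in K+-free medium was used, five experiments.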

Series [24] is described as follows: Induction of mPTP in energized rat liver mitochondria at 2.5 to 10 uM after 5 mins in presence of succinate by spectrophotometric analysis.
Series [25] is filed under the species Rattus norvegicus. In words: Inhibition of mPTP in energized rat liver mitochondria at 2.5 to 10 uM after 5 mins in presence of succinate by spectrophotometric analysis.

Regarding `O=C(O)CN(CCN(CC(=O)O)CC(=O)O)CC(=O)O`, the inhibition result in [1] was “Active”.
Consider `CS(=O)(=O)[O-].O=C(/C=C/c1ccc(O)c(O)c1)NCC[P+](c1ccccc1)(c1ccccc1)c1ccccc1`, for which the IC50 in series [2] is 35.4 µM; in series [3], 33.3 µM; in [4], 4.5 µM. Further, the Activity in series [5] is 0.166 V; in [6], 0.572 V; in [11], “Dose-dependent effect”; in [12] it was “Dose-dependent effect”; in series [13], “Dose-dependent effect”; in series [14] it was “Dose-dependent effect”. Moreover, the Activity entry in series [15], in series [16], in [17], in [18], in [19] and in [20] was “Dose-dependent effect” throughout. Moreover, the Drug uptake in series [7] was found to be 1.5 mM; in series [8], 3.7 µM. Further, in series [9], the Ratio is listed as 600. In addition, the inhibition result in [10] was “Active”.
Turning to `CS(=O)(=O)[O-].O=C(/C=C/c1ccc(O)c(O)c1)NCCCCCC[P+](c1ccccc1)(c1ccccc1)c1ccccc1`, the IC50 in series [2] was 29.5 µM; in series [3], 30.5 µM; in [4] it was 4.1 µM. In addition, the Activity in [5] was 0.164 V; in series [6], 0.396 V; in series [22] it was “Dose-dependent effect”; in [11], “Dose-dependent effect”; in series [12], “Dose-dependent effect”; in series [13], “Dose-dependent effect”. Besides, the Activity entry in series [14], in series [15], in series [16], in [17], in series [18] and in series [19] was “Dose-dependent effect” in each case. Moreover, in series [20], the Activity entry is “Dose-dependent effect”. Further, the inhibition entry in [1] and in series [21] was “Active” in each case. Also, the Drug uptake in [7] came out at 2.5 mM; in series [8], 1.8 µM. In addition, the Ratio in [9] stood at 2500.
As for `CS(=O)(=O)[O-].O=C(/C=C/c1cc(O)c(O)c(O)c1)NCCCCCCCC[P+](c1ccccc1)(c1ccccc1)c1ccccc1`, the IC50 in series [2] came to 14.7 µM; in series [3], 8.7 µM; in series [4] it was 2.3 µM. Also, the Activity is 0.046 V in [5]; 0.423 V in series [6]; “Dose-dependent effect” in series [22]; “Dose-dependent effect” in series [11]; 25 mV in [23]; “Non-Toxic” in series [24]. Besides, the Activity result in series [12], in series [13], in series [14], in series [15], in series [16] and in series [17] was “Dose-dependent effect” throughout. The Activity entry in series [18], in [19] and in [20] was “Dose-dependent effect” throughout. Further, the results for the Drug uptake in series [7] and in [8] were 4.5 mM and 1 µM, respectively. Further, the Ratio in series [9] was found to be 3900. In addition, the inhibition entry in series [10] and in series [25] was “Active” in each case.
For the compound `CS(=O)(=O)[O-].O=C(/C=C/c1ccc(O)c(O)c1)NCCCCCCCC[P+](c1ccccc1)(c1ccccc1)c1ccccc1`, the IC50 is 28 µM in series [2], 27.9 µM in [3] and 2.8 µM in [4]. Besides, the Activity in series [5] was 0.17 V; in series [6], 0.345 V; in series [22] it was “Dose-dependent effect”; in [11], “Dose-dependent effect”; in series [23], 10 mV; in [24] it was “Non-Toxic”. For the same compound, the Activity result in series [12], in series [13], in series [14], in [15], in series [16] and in [17] was “Dose-dependent effect” in each case. Moreover, the Activity entry in series [18], in series [19] and in series [20] was “Dose-dependent effect” throughout. Moreover, the Drug uptake was 5.7 mM in series [7] and 1.2 µM in series [8]. Besides, in series [9], the Ratio turned out to be 5100. In addition, the inhibition result in series [25] was “Active”.
In the case of `O=C(O)/C=C/c1ccc(O)c(O)c1` [CAFFEIC ACID], the IC50 turned out to be 18.1 µM in [2], 17.9 µM in series [3] and 3.4 µM in series [4]. In addition, the Activity in series [5] was found to be 0.168 V.

In general, IC50 refers to the concentration needed to halve the response being measured.

These data come from ChEMBL document CHEMBL4038331 (J Med Chem, 2017).
